From article PMC3268775 (Journal of the American Chemical Society, 2012)
Changes are numbered by the printed parent chain. Numbered stars: 1 amine (or outer) side, 2 acyl side, 3 side chain; on linkers, the order of the positions; unused ones are H or OH. Square brackets hold non-standard residues; d marks the D form. Peptide text beside a SMILES is read from it. * marks the point of attachment. Isonicotinoyl(2-(4-Me-2-Py)) = Cc1ccnc(-c2cc(C(=O)*)ccn2)c1; X1 = O=C([C@H](Cc1c(F)cc(O)c(F)c1F)N[*:1])[*:2]

How the values were obtained:
[1] = [Re^I]* emission lifetime of peptide in solution; assay type: physicochemical
How it was run: (§1)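 Time-resolved [Re] emission, monitored at 610 nm. Samples held 10 μM Re-labelled test peptide, 200 μM Ru(NH3)6Cl3, 1 mM CDP and 3 mM ATP in 50 mM sodium borate, pH 8.3, 15 mM MgSO4, 5% glycerol. For the bound state, 20 μM His6-tagged E. coli α2 mutant was added. Samples were equilibrated 3 min at 23 °C and measured while flowing. Lifetimes came from weighted least-squares fits of averaged traces.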

Y731F-α2 = target: T1, Y731F-α2 (Escherichia coli, UniProt P00452, Y731F); assay: [Re^I]* emission lifetime of peptide bound to Y731F-α2; assay type: binding; conditions: 10 μM peptide, 20 μM α2, pH 8.3
T1 sequence (P00452 1-761 Y731F): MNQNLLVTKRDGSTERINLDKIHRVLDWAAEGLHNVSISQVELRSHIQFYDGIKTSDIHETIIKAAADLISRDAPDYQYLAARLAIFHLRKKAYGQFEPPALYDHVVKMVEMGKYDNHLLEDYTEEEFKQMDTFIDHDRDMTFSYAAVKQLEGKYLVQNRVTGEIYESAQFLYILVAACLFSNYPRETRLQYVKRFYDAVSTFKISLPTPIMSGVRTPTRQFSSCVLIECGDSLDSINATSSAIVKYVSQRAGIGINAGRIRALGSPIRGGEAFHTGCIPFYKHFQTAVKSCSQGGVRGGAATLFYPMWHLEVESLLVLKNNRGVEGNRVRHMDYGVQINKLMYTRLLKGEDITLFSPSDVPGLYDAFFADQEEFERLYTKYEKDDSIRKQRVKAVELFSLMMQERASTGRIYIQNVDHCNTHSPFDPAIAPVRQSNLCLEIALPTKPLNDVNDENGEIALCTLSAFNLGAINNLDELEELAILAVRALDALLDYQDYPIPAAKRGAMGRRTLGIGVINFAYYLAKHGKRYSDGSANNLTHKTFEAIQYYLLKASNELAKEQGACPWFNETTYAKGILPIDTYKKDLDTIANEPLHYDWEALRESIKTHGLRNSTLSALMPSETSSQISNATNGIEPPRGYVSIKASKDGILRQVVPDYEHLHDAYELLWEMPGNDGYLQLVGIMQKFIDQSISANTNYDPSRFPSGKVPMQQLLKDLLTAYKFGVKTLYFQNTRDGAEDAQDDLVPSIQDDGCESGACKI
How it was run: as §1

[2] = Flash-quench transient absorption: •F3Y radical of free peptide; assay type: physicochemical
How it was run: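 Free Re-labelled test peptide (50 μM) with 1 mM Ru(NH3)6Cl3 flash quencher, 1 mM CDP and 3 mM ATP in 50 mM borate, pH 8.3, 15 mM MgSO4, 5% glycerol. Samples were equilibrated 3 min at 23 °C and flowed through the cuvette, then excited with a 7 ns 355 nm pulse. Spectra averaged three data sets with FFT noise filtering. Kinetic traces were fitted by weighted least squares; errors are one SD.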

Y730F-α2 = target: T2, Y730F-α2 (Escherichia coli, UniProt P00452, Y730F); assay: Flash-quench transient absorption: •F3Y radical in presence of Y730F-α2; assay type: biochemical; conditions: for radical lifetime change / radical injection (in words): Y730F-α2; for •F3Y lifetime: monoexponential, 50 μM peptide
T2 sequence (P00452 1-761 Y730F): T1 sequence (P00452 1-761 Y731F) with Y730F, F731Y
How it was run: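 Laser flash-quench transient absorption at 23 °C in 50 mM sodium borate, pH 8.3, 15 mM MgSO4, 5% v/v glycerol. Final mix: 50 μM Re-labelled test peptide, 100 μM α2 mutant, 1 mM Ru(NH3)6Cl3, 1 mM CDP, 3 mM ATP, flowing through the cuvette. α2 was N-terminally His6-tagged E. coli protein, IPTG-induced in BL21(DE3) and Ni-NTA purified. Excitation was a 7 ns 355 nm pulse. Decays averaged 3–6 traces and were fitted by weighted least squares from 1 μs.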

CC[C@H](C)[C@H](NC(=O)[C@H](CCC(N)=O)NC(=O)CNC(=O)[C@@H](NC(=O)[C@H](CC(C)C)NC(=O)[C@H](Cc1c(F)cc(O)c(F)c1F)NC(=O)c1ccnc(-c2cc(C)ccn2)c1)C(C)C)C(=O)N[C@@H](CC(=O)O)C(=O)N[C@@H](CO)C(=O)N[C@@H](CCC(=O)O)C(=O)N[C@H](C(=O)N[C@@H](CC(=O)O)C(=O)N[C@H](C(=O)N[C@@H](CC(=O)O)C(=O)N[C@@H](CC(=O)O)C(=O)N[C@@H](CC(C)C)C(=O)N[C@@H](CO)C(=O)N[C@@H](CC(N)=O)C(=O)N[C@@H](Cc1ccccc1)C(=O)N[C@@H](CCC(N)=O)C(=O)N[C@@H](CC(C)C)C(=O)O)[C@@H](C)O)C(C)C [[Re]–F3Y–βC19] ({Isonicotinoyl(2-(4-Me-2-Py))}-[X1]LVGQIDSEVDTDDLSNFQL-OH; N-terminus and C-terminus assumed)
[Re^I]* emission decay, contribution of short component ([1]; pH 8.3, 22 ns component): 81%
[Re^I]* emission decay, contribution of long component ([1]; pH 8.3, 58 ns component): 19%
[Re^I]* emission lifetime, long component ([1]; pH 8.3, biphasic, [Re^I]* unchanged by proximal F3Y): 58 ns
[Re^I]* emission lifetime, short component ([1]; pH 8.3, biphasic, quenching by deprotonated F3Y−): 22 ns
[Re^I]* emission lifetime, "on" state (Y731F-α2): 29 ns
fast time component, recombination of charge-separated state ([2]; flash quench, 20 mol equiv Ru(NH3)6Cl3, λdet 425 nm): 100 ns
•F3Y lifetime τ395 ([2]; free peptide, 395 nm, monoexponential, 50 μM peptide, 1 mM Ru(NH3)6Cl3, 1 mM CDP, 3 mM ATP, 15 mM MgSO4, 5% glycerol, 50 mM borate pH 8.3, average of 3–6 data sets): 14.7 ± 0.2 μs
•F3Y lifetime τ410 ([2]; free peptide, 410 nm, monoexponential, 50 μM peptide, 1 mM Ru(NH3)6Cl3, borate pH 8.3, average of 3–6 data sets): 13.5 ± 0.2 μs
•F3Y lifetime τ425 ([2]; free peptide, 425 nm, monoexponential, 50 μM peptide, 1 mM Ru(NH3)6Cl3, borate pH 8.3, average of 3–6 data sets): 14.5 ± 0.4 μs
photochemical yield of •F3Y formation ([2]; optimized flash-quench system, 20 mol equiv Ru(NH3)6Cl3, calculated, see SI): 4.9%
radical lifetime change / radical injection (in words) (Y730F-α2): radical injection into the surface of the protein is blocked
•F3Y lifetime (Y730F-α2; Y730F-α2, 395 nm, 100 μM α2, pH 8.3): 14.4 ± 0.2 μs
•F3Y lifetime (Y730F-α2; Y730F-α2, 410 nm, 100 μM α2, pH 8.3): 13.7 ± 0.2 μs
•F3Y lifetime (Y730F-α2; Y730F-α2, 425 nm, 100 μM α2, 1 mM Ru(NH3)6Cl3, 1 mM CDP, 3 mM ATP, borate pH 8.3): 14.0 ± 0.2 μs
radical lifetime change / radical injection (in words) (Y730F-α2; listed as [Re]–•F3Y–βC19): no significant change in radical lifetime
